CHT allo act: allosteric activators of human choline transporter CHT. Q9GZV3. B-score at 10 µM. 310,000 compounds, 0.49% hits. CHT-expressing cells, membrane potential dye, choline EC20; active compounds read high; LV-AA mutant CHT in HEK293 cells. AID 488977;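 active = initial fluorescence not abnormally high and integrated response B-score, plate-corrected, over 3 SD above library mean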
Target sequence (Q9GZV3 whole entry, looked up): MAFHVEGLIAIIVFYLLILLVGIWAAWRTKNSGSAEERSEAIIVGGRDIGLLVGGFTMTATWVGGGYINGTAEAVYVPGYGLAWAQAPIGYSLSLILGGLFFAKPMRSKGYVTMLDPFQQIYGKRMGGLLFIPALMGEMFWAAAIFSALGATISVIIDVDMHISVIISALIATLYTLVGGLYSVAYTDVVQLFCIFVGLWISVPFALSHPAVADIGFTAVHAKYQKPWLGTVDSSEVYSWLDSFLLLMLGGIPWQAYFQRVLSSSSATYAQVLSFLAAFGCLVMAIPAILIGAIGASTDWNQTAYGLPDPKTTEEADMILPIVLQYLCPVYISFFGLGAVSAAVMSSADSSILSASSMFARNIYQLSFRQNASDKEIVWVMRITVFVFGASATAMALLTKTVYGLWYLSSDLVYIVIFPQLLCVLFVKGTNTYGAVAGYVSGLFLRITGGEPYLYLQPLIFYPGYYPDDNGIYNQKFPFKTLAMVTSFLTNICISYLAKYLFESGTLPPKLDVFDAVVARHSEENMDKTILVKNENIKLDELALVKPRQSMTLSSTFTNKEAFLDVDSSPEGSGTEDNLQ
CHT inh: inhibits the human high affinity choline transporter; Q9GZV3; CHT-expressing cells, membrane potential dye, choline response; active compounds read low; B-score at 10 µM; 310,000 compounds, 0.86% hits;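 active = B-score over 3 SD under the library average, and starting fluorescence ratio not unusually high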;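 also: choline stimulus applied at its EC90 after an EC20 pre-addition; B-score computed on integrated fluorescence ratio after choline addition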
HSF1 inhib: HSF1 inhibition; AID 2098; NIH3T3-HGL HSE-luciferase, MG132-induced, luminescence 8 h; active compounds read low; activity change, negative = inhibition, % at 7.5 µM (by protocol); 300,000 compounds, 0.77% hits;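 active = more than half of replicate wells show activity change below -50%, luminescence cut by over half; inconclusive = some wells, but at most half, below -50%; inactive = no replicate well below -50%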;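 also: luciferase reports HSF-1 transcriptional activity via heat shock element; 0% = median of DMSO wells and -100% = zero luminescence signal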
PHOSPHO1 inh: inhibitors of human PHOSPHO1 phosphatase; Q8TCT1; recombinant PHOSPHO1, absorbance phosphatase assay; inhibition, % at 13.3 µM; 290,000 compounds, 1.1% hits; AID 1565; in the data active = inhibition above about 60%
HSF1 activator: increases HSF-1 driven luciferase reporter signal | 300,000 compounds, 1.7% hits | activation, % at 9 µM | AID 504408 | NIH3T3-HGL HSF-1 luciferase reporter, MG132, 8 h; 100% = twice DMSO control signal;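 active = mean replicate activation of at least 50% with a set share of replicates each reaching 50%; inconclusive = only one of those two conditions met; inactive = mean below 50% and too few replicates reaching it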;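 also: 0% = median of the neutral control wells and 100% = twice that signal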
Lipid droplet: modulators of hepatic lipid droplet formation | AML12 mouse hepatocytes, oleate lipid droplets, BODIPY imaging | inhibition, % at 6.5 µM | 240,000 compounds, 0.4% hits;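 active = lipid droplet intensity inhibited by at least 50%, with more than 500 cells counted; inconclusive = wells with under 300 cells, treated as cytotoxic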
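Material: mouse AML12 hepatocyte cell line, fixed after treatment; Timing: compound with oleate, overnight; Technique: high-content imaging of BODIPY-stained droplets and DAPI nuclei; Probe or stimulus: oleate, 100 µM final; Dosing: compound at 6.5 µM only.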
CHT block conf: human CHT inhibition, confirmatory screen | CHT-expressing cells, choline membrane potential dye; LV-to-AA substituted CHT, HEK293 cells | 2,400 compounds, 70% hits | shares compounds with CHT inh | CHT activity remaining % of control (active compounds read low), % at 10 µM | AID 493221;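 active = choline transporter activity left, mean of duplicates at 10 µM, below buffer-only control mean minus 3 SD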;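 also: depolarization triggered by choline at its EC90 following an EC20 pre-addition; 0% = hemicholinium-3 full block and 100% = buffer-only control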
HEK293 MPD ctr: CHT inhibitor counter-screen hit in parental HEK293 cells; AID 493222; 2,400 compounds, 4% hits; membrane potential dye, choline response; active = decrease or increase beyond buffer ±3SD; shares compounds with CHT inh; membrane potential ratio readout (active if shifted either direction beyond buffer ±3SD; no single direction) at 10 µM;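 also: parental cells lack the transporter so any hit is non-specific; ratio is peak minus trough fluorescence over baseline after EC90 choline challenge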
* = called active by the depositor; i = inactive; ? = inconclusive; . = no result given. This is a sample that favours compounds with a hit; in the whole collection about 4.9% have one here.

SMILES | CHT allo act | CHT inh | HSF1 inhib | PHOSPHO1 inh | HSF1 activator | Lipid droplet | CHT block conf | HEK293 MPD ctr
c1ccc(-c2nc3cnccn3c2Nc2ccc3c(c2)OCCO3)cc1 | i | i | 2 | 22 | 14 | -2 | . | .
COc1ccc(OC)c(S(=O)(=O)N2CCC(C(=O)N3CCc4ccccc4C3)CC2)c1 | i | i | 5 | 18 | 10 | -7 | i | i
S=c1[nH]nc(-c2ccccc2)n1CC1CCCO1 (configuration not stated) | i | i | 4 | -12 | 6 | -8 | . | .
Cc1ccc(NC(=O)CSc2nnc(C)c(=O)n2N)c(C)c1 | i | i | 4 | -19 | 4 | 22 | . | .
Cc1ccc(Cl)c2sc(NC(=O)C3CC3)nc12 | i | i | 5 | 31 | -3 | -12 | . | .
Cn1ncc(Br)c1NC(=O)c1cc(Cl)cc(Cl)c1 | i | i | 1 | 25 | 12 | 3 | . | .
CCCCCn1c(=O)[nH]c2cc(C(=O)NCCCN3CCCCC3CC)ccc2c1=O (configuration not stated) | i | -6* | 3 | -2 | 1 | -24 | 41%* | i
COc1cc(/C=C2/C(=O)ON=C2c2ccccc2)ccc1O | i | -6.7* | . | -1 | . | 3 | 37%* | i
COc1ccc(-c2csc(Nc3cccc(C)n3)n2)cc1 | i | i | 20 | 36 | 37 | 15 | . | .
Cc1cccc(N2CCN(C(=O)C3CCN(c4ncnc5c4nc4n5CCCCC4)CC3)CC2C)c1 (configuration not stated) | i | -5* | -7 | -1 | -8 | 12 | 43%* | i
O=C(CC1C(=O)NCCN1CC1CCCCC1)NCc1ccc(Cl)cc1 (configuration not stated) | i | i | -1 | 30 | 3 | -8 | . | .
CC1CCC(NC(=O)c2cccc(S(=O)(=O)N3CCN(C)CC3)c2)CC1 (configuration not stated) | i | -13* | 2 | . | 3 | . | 9.1%* | i
CCOC(=O)N1CCN(C(=O)C(c2ccccc2)c2ccccc2)CC1 | i | -6.5* | 1 | -11 | 4 | . | i | -11*
O=S(Cc1ccccc1)CC(O)(c1ccccc1)c1ccccc1 (configuration not stated) | i | -5.1* | 2 | -12 | -1 | . | i | i
CN(Cc1nc(-c2ccncc2)no1)S(=O)(=O)c1ccc(Cl)cc1 | i | i | 0 | -14 | -18 | -9 | . | .
O=C(Nc1nc(-c2cccs2)c(C(=O)C(F)(F)F)s1)c1ccco1 | i | -5.2* | -1 | 35 | -11 | -1 | i | i
O=C(N/N=C/C1CC=CCC1)c1cc(-c2cccnc2)nc2ccccc12 (configuration not stated) | i | -11* | -5 | 36 | 1 | 41 | 14%* | i
Cc1cccc(NC(=O)NCc2ccc3c(c2)OCO3)c1C | i | -5.2* | 2 | -2 | -7 | -15 | i | i
O=C(Nc1cccc(Cl)c1N1CCCCC1)c1ccc(N2CCOCC2)c([N+](=O)[O-])c1 | i | i | -5 | 1 | -21 | 5 | . | .
Cc1cccc(C(=O)NC(=S)Nc2ccccc2C(=O)O)c1 | i | i | 5 | 27 | 10 | -2 | . | .
CS(=O)(=O)c1ncc(Cl)c(C(=O)Nc2ccc(OC(F)F)cc2)n1 | i | -6.5* | -91* | 36 | -91 | -2 | 50%* | i
COc1ccc(-n2c(SCC(=O)NCC3CCCO3)nc3ccccc32)cc1 (configuration not stated) | i | -5.5* | 4 | 78* | -3 | -3 | i | i
CCCCNc1nc2c(c(=O)n(C)c(=O)n2C)n1CCC | i | i | -3 | -1 | -5 | 4 | . | .
S=c1[nH]nc(-c2ccccn2)n1/N=C/c1cccc(Cl)c1 | i | -5.7* | -5 | 12 | 6 | 22 | i | i
N=c1n(Cc2ccc(Cl)cc2)c2ccccc2n1CC(O)COc1ccccc1 (configuration not stated) | i | -9.2* | 1 | 20 | 19 | -14 | 46%* | i
SMILES | CHT allo act | CHT inh | HSF1 inhib | PHOSPHO1 inh | HSF1 activator | Lipid droplet | CHT block conf | HEK293 MPD ctr
CCOc1ccc(-c2nonc2NC(=O)c2ccco2)cc1OCC | i | i | 1 | 12 | -22 | 4 | . | .
Cc1cccc(OCCn2c(NC(=O)c3ccco3)nc3ccccc32)c1 | i | i | 7 | -25 | 15 | -36 | . | .
COc1ccc(Cn2c(=O)c3[nH]cnc3n(-c3ccccc3C)c2=O)cc1 | i | -5.5* | -15 | -10 | -8 | . | 56%* | i
Cc1ccc(NS(=O)(=O)c2sc3ccc(Cl)cc3c2C)cc1 | i | i | 4 | 31 | 15 | -8 | . | .
Cc1cccc(NC(=O)/C(=C\c2ccco2)NC(=O)c2cccs2)c1 | i | i | 1 | -12 | -5 | . | . | .
C=CCn1c(SC2CCOC2=O)nc2scc(C3CC3)c2c1=O (configuration not stated) | i | -5.7* | 2 | 10 | 3 | 2 | 47%* | i
Cc1ccc(-c2cc(-c3ccccc3)nc(Cl)n2)cc1 | i | i | 10 | 23 | 6 | . | . | .
CC(C)(C)Cc1nnc(NC(=O)CCc2ccccc2)s1 | i | i | 3 | . | 4 | -24 | . | .
O=C(Nc1ccc(OCc2ccccc2)cc1)Nc1ccccc1C(=O)NCCCN1CCOCC1 | i | -5* | 12 | 29 | 38 | -5 | 44%* | i
N#C/C(=C\c1ccc(O)c(Br)c1)C(=O)NCc1ccccc1 | i | -6.4* | 2 | 24 | 5 | 7 | 64%* | i
COc1ccc(C(=O)NC2CCCCCC2)cc1OC1CCN(C(C)=O)CC1 | i | i | -8 | 12 | -1 | -6 | . | .
COc1ccc(CNC(=O)C2CCCN(S(=O)(=O)c3ccc4c(c3)C(C)(C)C(=O)N4C)C2)cc1 (configuration not stated) | i | i | 1 | 15 | -4 | -3 | . | .
Cc1nc2cc(C(=O)N3c4ccccc4CC3C)ccc2s1 (configuration not stated) | i | -5.3* | 1 | -109 | 46 | -6 | 56%* | i
Cc1cc(C(=O)Nc2cccc3ncccc23)no1 | i | i | -2 | 5 | 4 | . | . | .
C=CCn1cccc(C(=O)Nc2ccc(F)cc2)c1=O | i | i | 5 | 24 | 23 | -3 | . | .
Cc1ccc(S(=O)(=O)N2CCCCC2)cc1C(=O)OCC(=O)NC(=O)NC12CC3CC(CC(C3)C1)C2 | i | i | -3 | 6 | -17 | 3 | . | .
CC1(C)CC(NS(=O)(=O)c2ccc(F)cc2)CC(C)(C)N1 | i | i | -12 | -2 | -5 | . | . | .

Screens from PubChem.
